Assays:
[1] = biological target: Sodium- and chloride-dependent GABA transporter 1 (Mus musculus) (UniProt P31648); experiment: Displacement of [3H]NO711 from mouse GAT1 expressed in HEK293 cells at 100 uM measured after 40 mins of incubation by LC-ESI-MS-MS method; assay type: cell-based; conditions: in the assay text read “NO711” for “[3H]NO711”
Method in brief: (§1)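 Competitive MS Binding Assay for mGAT1 using NO-711 as a nonlabeled marker, quantified by LC–ESI–MS–MS. Compounds were screened at 100 µM. […] Otherwise, the percentage of remaining binding at 100 µM is given.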

[2] = Lipophilicity, logP of the compound by UPLC-MS method; assay type: physicochemical; conditions: octanol/water
Method in brief: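 LogP measured by UPLC on a BEH C18 column (2.1 × 100 mm, 1.7 µm, with C18 pre-column) coupled to an ESI tandem quadrupole MS. The method was calibrated with reference compounds of established logP values.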

[3] = biological target: T1, Sodium- and chloride-dependent GABA transporter 1 (Mus musculus, UniProt P31648); experiment: Inhibition of mouse GAT1 expressed in HEK293 cell line assessed as inhibition of [3H]GABA uptake measured after 35 mins by liquid scintillation method; assay type: cell-based
Method in brief: (§2)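 Otherwise, the remaining uptake at 100 µM is reported as a percentage. Values without SEM come from a single triplicate experiment.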

GABA transporter 4 [4] = biological target: T2, GABA transporter 4 (Mus musculus, UniProt P31650); experiment: Inhibition of mouse GAT4 expressed in HEK293 cell line assessed as inhibition of [3H]GABA uptake measured after 35 mins by liquid scintillation method; assay type: cell-based; method in brief: as §2
T2 sequence (P31650 whole entry): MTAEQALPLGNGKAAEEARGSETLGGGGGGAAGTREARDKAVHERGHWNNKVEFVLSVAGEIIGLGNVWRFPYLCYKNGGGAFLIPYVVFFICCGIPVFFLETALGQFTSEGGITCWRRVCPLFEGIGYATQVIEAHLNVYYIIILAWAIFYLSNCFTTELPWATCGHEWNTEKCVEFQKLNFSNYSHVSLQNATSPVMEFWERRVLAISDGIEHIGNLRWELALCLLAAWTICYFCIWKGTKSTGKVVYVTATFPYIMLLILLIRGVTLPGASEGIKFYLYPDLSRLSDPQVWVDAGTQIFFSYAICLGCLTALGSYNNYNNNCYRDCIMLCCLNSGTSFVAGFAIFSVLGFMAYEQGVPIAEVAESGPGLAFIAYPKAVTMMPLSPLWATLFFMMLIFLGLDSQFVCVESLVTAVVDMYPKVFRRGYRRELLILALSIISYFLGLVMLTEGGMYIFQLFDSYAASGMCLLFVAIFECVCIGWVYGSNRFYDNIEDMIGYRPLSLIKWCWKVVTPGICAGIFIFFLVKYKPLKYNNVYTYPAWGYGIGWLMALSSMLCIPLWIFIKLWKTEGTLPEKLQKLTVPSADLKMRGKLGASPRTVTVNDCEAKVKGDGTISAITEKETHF

[5] = biological target: T1, Sodium- and chloride-dependent GABA transporter 1; experiment: Displacement of [3H]NO711 from mouse GAT1 expressed in HEK293 cells measured after 40 mins of incubation by LC-ESI-MS-MS method; assay type: cell-based; conditions: in the assay text read “unlabelled NO711” for “[3H]NO711”; method in brief: as §1
GABA transporter 4 [6] = biological target: T2, GABA transporter 4; experiment: Inhibition of mouse GTA4 receptor
GABA transporter 3 = biological target: T3, GABA transporter 3 (Mus musculus, UniProt P31649); experiment: Inhibition of mouse GTA 3 receptor
T3 sequence (P31649 whole entry): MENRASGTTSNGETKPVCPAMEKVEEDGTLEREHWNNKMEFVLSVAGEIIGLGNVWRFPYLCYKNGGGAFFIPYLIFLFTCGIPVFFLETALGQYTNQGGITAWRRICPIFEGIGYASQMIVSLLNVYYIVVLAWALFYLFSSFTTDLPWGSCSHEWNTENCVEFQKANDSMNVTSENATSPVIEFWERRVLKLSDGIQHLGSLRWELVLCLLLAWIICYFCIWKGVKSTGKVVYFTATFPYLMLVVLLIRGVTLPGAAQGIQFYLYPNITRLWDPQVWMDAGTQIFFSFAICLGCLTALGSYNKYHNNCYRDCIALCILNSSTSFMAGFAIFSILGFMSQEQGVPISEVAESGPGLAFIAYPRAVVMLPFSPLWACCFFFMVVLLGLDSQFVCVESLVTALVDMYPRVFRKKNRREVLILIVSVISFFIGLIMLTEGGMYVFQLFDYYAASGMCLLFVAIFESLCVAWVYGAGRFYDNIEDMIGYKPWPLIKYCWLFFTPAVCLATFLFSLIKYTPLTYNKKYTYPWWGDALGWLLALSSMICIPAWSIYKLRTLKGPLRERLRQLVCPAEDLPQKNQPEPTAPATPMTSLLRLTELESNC

[7] = biological target: T1, Sodium- and chloride-dependent GABA transporter 1; experiment: Inhibition of mouse GTA 1 receptor
[8] = biological target: Sodium- and chloride-dependent GABA transporter 1 (Mus musculus) (UniProt P31648); experiment: Inhibition of mouse GAT1 expressed in HEK293 cell line assessed as inhibition of [3H]GABA uptake at 100 uM measured after 35 mins by liquid scintillation method; values are per cent of control

Structure (SMILES) | residual activity [1] [%] | logP ([2]; read-out: logP) | IC50 [3] [µM] | IC50 (GABA transporter 4 [4]) [µM] | further results
Cc1ccsc1C(=CCCN(C)C(CCO)C(=O)NCc1ccc(F)cc1F)c1sccc1C (stereo unspecified) | 71 | 6.37 | 12.3 | 8.71 | 
CC(=O)NCCC(C(=O)NCc1ccccc1Cl)N(C)CCC=C(c1sccc1C)c1sccc1C (stereo unspecified) | 68 | 6.46 | 8.71 | 6.17 | 
Cc1ccsc1C(=CCCN(C)C(CCN)C(=O)NCc1ccccc1Cl)c1sccc1C (stereo unspecified) |  | 6.11 | 7.59 | 5.62 | Ki [5]: 11.7 µM
Cc1ccsc1C(=CCCN(C)C(CCO)C(=O)NCc1ccccc1)c1sccc1C (stereo unspecified) | 60 | 5.71 | 15.8 | 10.2 | 
Cc1ccsc1C(=CCCN(C)[C@H]1CCc2onc(O)c2C1)c1sccc1C |  |  |  |  | IC50 (GABA transporter 4 [6]): > 302 µM; IC50 (GABA transporter 3): > 302 µM; IC50 [7]: 7.08 µM
Cc1ccsc1C(=CCCN(C)C1CCc2onc(O)c2C1)c1sccc1C (stereo unspecified) |  |  | 7.08 | > 302 | 
Cc1ccsc1C(=CCCN(C)C(CC(C)O)C(=O)NCc1ccc(Cl)cc1)c1sccc1C (stereo in doubt) [listing 1 of 2 here] | 90 |  |  |  | residual activity [8]: 63%
Cc1ccsc1C(=CCCN(C)[C@@H]1CCc2onc(O)c2C1)c1sccc1C |  |  |  |  | IC50 (GABA transporter 4 [6]): > 302 µM; IC50 (GABA transporter 3): > 302 µM; IC50 [7]: 7.08 µM
Cc1ccsc1C(=CCCN(C)C(CC(C)O)C(=O)NCc1ccc(F)cc1)c1sccc1C (racemic; form 1) [listing 1 of 2 here] |  | 5.51 | 66.1 | 17.8 | 
Cc1ccsc1C(=CCCN(C)C(CC(C)O)C(=O)NCc1ccc(Cl)cc1)c1sccc1C (mixture of isomers) [listing 1 of 2 here] |  |  | 57.5 | 13.2 | logP [2]: 6.77
Cc1ccsc1C(=CCCN(C)C(CC(C)O)C(=O)NCc1ccccc1Cl)c1sccc1C (racemic; form 1) [listing 1 of 2 here] |  | 5.95 |  | 9.55 | 
Cc1ccc(CNC(=O)C(CC(C)O)N(C)CCC=C(c2sccc2C)c2sccc2C)cc1 (stereo in doubt) [listing 1 of 2 here] | 72 |  |  |  | 
Cc1ccsc1C(=CCCN(C)C(CO)C(=O)NCc1ccccc1)c1sccc1C (stereo unspecified) | 46 | 6.26 | 35.5 | 20.9 | 
Cc1ccc(CNC(=O)C(CC(C)O)N(C)CCC=C(c2sccc2C)c2sccc2C)cc1 (racemic) [listing 1 of 2 here] | 79 |  |  |  | 
Cc1ccsc1C(=CCCN(C)C(CO)C(=O)NCc1ccc(C(F)(F)F)cc1)c1sccc1C (stereo unspecified) | 92 |  | 13.5 | 17 | 
Cc1ccsc1C(=CCCN(C)C(CC(C)O)C(=O)NCc1ccc(Cl)cc1)c1sccc1C (stereo in doubt) [listing 2 of 2 here] |  | 5.99 |  | 28.8 | 
Cc1ccc(CNC(=O)C(CCO)N(C)CCC=C(c2sccc2C)c2sccc2C)cc1 (stereo unspecified) | 58 | 6.2 | 12.9 | 7.08 | 
Cc1ccsc1C(=CCCN(C)[C@H](CO)C(=O)NCc1ccc(Cl)cc1)c1sccc1C |  |  | 20.4 |  | Ki [5]: 18.6 µM
Cc1ccsc1C(=CCCN(C)C(CC(C)O)C(=O)NCc1ccccc1Cl)c1sccc1C (racemic; form 2) [listing 1 of 2 here] | 88 |  |  |  | residual activity [8]: 47%
Cc1ccc(CNC(=O)C(CC(C)O)N(C)CCC=C(c2sccc2C)c2sccc2C)cc1 (stereo in doubt) [listing 2 of 2 here] |  | 6.15 | 25.1 | 7.08 | 
Cc1ccsc1C(=CCCN(C)C(CC(C)O)C(=O)NCc1ccc(F)cc1)c1sccc1C (racemic; form 2) [listing 1 of 2 here] |  |  | 85.1 | 29.5 | 
O=C(O)C1=CCCN(CCO/N=C/c2ccccc2-c2ccc(Cl)cc2Cl)C1 |  |  |  | 85.1 | 
Cc1ccsc1C(=CCCN(C)C(CC(C)O)C(=O)NCc1ccccc1)c1sccc1C (racemic; form 2) [listing 1 of 2 here] |  |  | 23.4 | 18.6 | logP [2]: 6.22

Structure (SMILES) | residual activity [1] [%] | logP ([2]; read-out: logP) | IC50 [3] [µM] | IC50 (GABA transporter 4 [4]) [µM] | further results
NCCC(=O)O [BETA-ALANINE] |  |  |  |  | IC50 (GABA transporter 4 [6]): 110 µM; IC50 (GABA transporter 3): 66.1 µM; IC50 [7]: 2950 µM
Cc1ccsc1C(=CCCN(C)C(CCO)C(=O)NCc1ccc(Cl)cc1)c1sccc1C (stereo unspecified) | 81 | 6.38 | 9.33 | 7.41 | 
O=C1Nc2ccc(-c3cccs3)cc2C1=O |  |  |  |  | IC50 (GABA transporter 4 [6]): 6.31 µM; IC50 (GABA transporter 3): 182 µM; IC50 [7]: > 1000 µM
Cc1ccsc1C(=CCCN(C)C(CC(C)O)C(=O)NCc1ccccc1)c1sccc1C (racemic; form 1) [listing 1 of 2 here] | 82 |  |  |  | 
NCC(O)C(=O)O (stereo unspecified) |  |  | 2510 | 5.01 | 
Cc1ccsc1C(=CCCN(C)C(CCN)C(=O)NCc1ccccc1)c1sccc1C (stereo unspecified) |  | 5.5 | 11.5 | 6.61 | Ki [5]: 24.5 µM
Cc1ccsc1C(=CCCN(C)C(CCN)C(=O)NCc1ccc(Cl)cc1)c1sccc1C (stereo unspecified) |  | 5.85 | 9.33 | 8.13 | Ki [5]: 20 µM
Cc1ccc(CNC(=O)C(CC(C)O)N(C)CCC=C(c2sccc2C)c2sccc2C)cc1 (racemic) [listing 2 of 2 here] |  |  | 12.3 | 5.5 | 
Cc1ccsc1C(=CCCN(C)C(CC(C)O)C(=O)NCc1ccccc1)c1sccc1C (racemic; form 2) [listing 2 of 2 here] | 59 |  |  |  | 
Cc1ccsc1C(=CCCN(C)C(CCO)C(=O)NC(C)c1ccccc1)c1sccc1C (stereo unspecified) | 68 | 6.1 | 30.2 | 13.8 | 
Cc1ccsc1C(=CCCN(C)C(CC(C)O)C(=O)NCc1ccccc1Cl)c1sccc1C (racemic; form 1) [listing 2 of 2 here] | 85 |  |  |  | residual activity [8]: 51%
Cc1ccsc1C(=CCCN(C)C(CC(C)O)C(=O)NCc1ccc(F)cc1)c1sccc1C (racemic; form 1) [listing 2 of 2 here] | 78 |  |  |  | 
Cc1ccsc1C(=CCCN(C)C(CCO)C(=O)NCc1ccc(F)cc1)c1sccc1C (stereo unspecified) | 70 | 5.87 | 15.5 | 11 | 
Cc1ccsc1C(=CCCN(C)C(CC(C)O)C(=O)NCc1ccccc1Cl)c1sccc1C (racemic; form 2) [listing 2 of 2 here] |  |  |  |  | logP [2]: 5.67; pIC50 (GABA transporter 4 [4]; hek293): 5.02
Cc1ccc(CNC(=O)C(CCN)N(C)CCC=C(c2sccc2C)c2sccc2C)cc1 (stereo unspecified) |  | 6.61 | 11.5 | 6.92 | Ki [5]: 18.2 µM
CN(CCC=C(c1ccccc1)c1ccccc1)C(CCN)C(=O)NCc1ccccc1Cl (stereo unspecified) |  |  |  |  | IC50 (GABA transporter 3): 10 µM
Cc1ccsc1C(=CCCN(C)C(CC(C)O)C(=O)NCc1ccc(F)cc1)c1sccc1C (racemic; form 2) [listing 2 of 2 here] | 70 |  |  |  | 
Cc1ccsc1C(=CCCN(C)C(CC(C)O)C(=O)NCc1ccc(Cl)cc1)c1sccc1C (mixture of isomers) [listing 2 of 2 here] | 91 |  |  |  | 
Cc1ccsc1C(=CCCN(C)C(CCN)C(=O)NCc1ccc(F)cc1)c1sccc1C (stereo unspecified) |  | 6.45 | 11.7 | 7.59 | Ki [5]: 21.9 µM
Cc1ccsc1C(=CCCN(C)[C@@H](CO)C(=O)NCc1ccc(Cl)cc1)c1sccc1C |  |  |  |  | Ki [5]: 87.1 µM
Cc1ccsc1C(=CCCN(C)C(CC(C)O)C(=O)NCc1ccccc1)c1sccc1C (racemic; form 1) [listing 2 of 2 here] |  | 5.64 | 13.2 | 3.89 | 
Cc1ccsc1C(=CCCN(C)[C@H](CCO)C(=O)NCc1ccccc1Cl)c1sccc1C |  |  | 13.8 |  | Ki [5]: 25.7 µM

From ChEMBL document CHEMBL4765247, “Novel mouse GABA uptake inhibitors with enhanced inhibitory activity toward mGAT3/4 and their effect on pain threshold in mice” (Eur J Med Chem, 2020)
